Measured values published in ChEMBL document CHEMBL5357024, “MDM2 Antagonist Idasanutlin Reduces HDAC1/2 Abundance and Corepressor Partners but Not HDAC3” (ACS Med Chem Lett, 2024).

What was measured:
Format in all cases: cell-based
[1] = target: T1, E3 ubiquitin-protein ligase Mdm2/Histone deacetylase 1 (Homo sapiens) (UniProt Q00987+Q13547); test: PROTAC activity at MDM2/HDAC1 in human HCT-116 cells assessed as decrease in HDAC1 abundance by measuring remaining activity at 2.5 uM measured after 24 hrs by Western blot analysis (reference value: 100%)
Summary of the method: (§1)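 HCT116 cells seeded in six-well plates for 24 h, then exposed 24 h to compound (0.01–10 μM) or DMSO in fresh medium. Lysis in Tris-HCl/NaCl/NP-40/Triton X-100 with protease inhibitor. Bradford-normalised 30 μg protein per lane. Quantitative Western blot used specific HDAC1, HDAC2, HDAC3, LSD1 or Sin3a antibodies with IRDye secondaries. Abundance compared with DMSO, n = 2 replicates.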

[2] = target: T2, E3 ubiquitin-protein ligase Mdm2/Histone deacetylase 3 (Homo sapiens) (UniProt Q00987+O15379); test: PROTAC activity at MDM2/HDAC3 in human HCT-116 cells assessed as reduction in HDAC3 abundance by measuring remaining activity at 0.1 uM measured after 24 hrs by Western blot analysis (reference value: 100%)
Summary of the method: (§2)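 HCT116 cells in DMEM with 10% FBS and glutamine/penicillin/streptomycin at 37 °C, 5% CO2. Seeded 4 × 10^5 cells/well, after 24 h treated 24 h with DMSO or compound in fresh medium. Lysed in Tris-HCl/NaCl/NP-40/Triton X-100 buffer with protease inhibitor, Bradford-quantified, 30 μg protein per lane. Quantitative Western blot with specific HDAC1/2/3 antibodies, IRDye secondaries, infrared imaging, versus DMSO. n = 2 replicates.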

[3] = target: T2, E3 ubiquitin-protein ligase Mdm2/Histone deacetylase 3 (Homo sapiens); test: PROTAC activity at MDM2/HDAC3 in human HCT-116 cells assessed as reduction in HDAC3 abundance by measuring remaining activity at 2.5 uM measured after 24 hrs by Western blot analysis; summary of the method: as §2
[4] = target: Lysine-specific histone demethylase 1A (Homo sapiens) (UniProt O60341); test: Induction of LSD1 degradation in human HCT-116 cells assessed as reduction in LSD1 abundance by measuring remaining activity at 0.05 uM measured after 24 hrs by Western blot analysis (reference value: 100%); summary of the method: as §1
[5] = target: T1, E3 ubiquitin-protein ligase Mdm2/Histone deacetylase 1 (Homo sapiens); test: PROTAC activity at MDM2/HDAC1 in human HCT-116 cells assessed as decrease in HDAC1 abundance by measuring remaining activity at 0.25 uM measured after 24 hrs by Western blot analysis (reference value: 100%); summary of the method: as §1
[6] = target: T1, E3 ubiquitin-protein ligase Mdm2/Histone deacetylase 1 (Homo sapiens); test: PROTAC activity at MDM2/HDAC1 in human HCT-116 cells assessed as decrease in HDAC1 abundance by measuring remaining activity at 0.01 uM measured after 24 hrs by Western blot analysis (reference value: 100%); summary of the method: as §1
[7] = target: Lysine-specific histone demethylase 1A (Homo sapiens) (UniProt O60341); test: Induction of LSD1 degradation in human HCT-116 cells assessed as reduction in LSD1 abundance by measuring remaining activity at 0.1 uM measured after 24 hrs by Western blot analysis (reference value: 100%); summary of the method: as §1
[8] = target: T2, E3 ubiquitin-protein ligase Mdm2/Histone deacetylase 3 (Homo sapiens); test: PROTAC activity at MDM2/HDAC3 in human HCT-116 cells assessed as reduction in HDAC3 abundance by measuring remaining activity at 0.25 uM measured after 24 hrs by Western blot analysis; summary of the method: as §2
[9] = target: T2, E3 ubiquitin-protein ligase Mdm2/Histone deacetylase 3 (Homo sapiens); test: PROTAC activity at MDM2/HDAC3 in human HCT-116 cells assessed as reduction in HDAC3 abundance by measuring remaining activity at 0.5 uM measured after 24 hrs by Western blot analysis; summary of the method: as §2
[10] = target: T1, E3 ubiquitin-protein ligase Mdm2/Histone deacetylase 1 (Homo sapiens); test: PROTAC activity at MDM2/HDAC1 in human HCT-116 cells assessed as decrease in HDAC1 abundance by measuring remaining activity at 1 uM measured after 24 hrs by Western blot analysis (reference value: 100%); summary of the method: as §1
[11] = target: Lysine-specific histone demethylase 1A (Homo sapiens) (UniProt O60341); test: Induction of LSD1 degradation in human HCT-116 cells assessed as reduction in LSD1 abundance by measuring remaining activity at 0.5 uM measured after 24 hrs by Western blot analysis (reference value: 100%); summary of the method: as §1
[12] = target: T1, E3 ubiquitin-protein ligase Mdm2/Histone deacetylase 1 (Homo sapiens); test: PROTAC activity at MDM2/HDAC1 in human HCT-116 cells assessed as decrease in HDAC1 abundance by measuring remaining activity at 10 uM measured after 24 hrs by Western blot analysis (reference value: 100%); summary of the method: as §1
[13] = target: E3 ubiquitin-protein ligase Mdm2/Histone deacetylase 2 (Homo sapiens) (UniProt Q00987+Q92769); test: PROTAC activity at MDM2/HDAC2 in human HCT-116 cells assessed as decrease in HDAC2 abundance by measuring remaining activity at 1 uM measured after 24 hrs by Western blot analysis (reference value: 100%); summary of the method: as §1
Sequence of E3 ubiquitin-protein ligase Mdm2/Histone deacetylase 2 (Homo sapiens) (Q00987 whole entry, looked up): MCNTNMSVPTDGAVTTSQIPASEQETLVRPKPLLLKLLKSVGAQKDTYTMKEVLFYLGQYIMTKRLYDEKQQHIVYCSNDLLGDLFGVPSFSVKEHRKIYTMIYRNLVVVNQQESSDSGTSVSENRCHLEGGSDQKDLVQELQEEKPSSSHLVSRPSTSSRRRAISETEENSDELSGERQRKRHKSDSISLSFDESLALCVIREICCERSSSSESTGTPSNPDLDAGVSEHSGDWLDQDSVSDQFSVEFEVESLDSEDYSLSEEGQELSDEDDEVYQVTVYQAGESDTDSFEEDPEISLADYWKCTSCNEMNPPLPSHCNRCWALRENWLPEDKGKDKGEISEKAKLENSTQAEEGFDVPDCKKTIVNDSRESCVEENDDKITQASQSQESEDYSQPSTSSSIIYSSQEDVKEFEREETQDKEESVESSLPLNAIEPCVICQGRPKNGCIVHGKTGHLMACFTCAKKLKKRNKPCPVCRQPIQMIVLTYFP
Sequence of E3 ubiquitin-protein ligase Mdm2/Histone deacetylase 2 (Homo sapiens) (Q92769 whole entry, looked up): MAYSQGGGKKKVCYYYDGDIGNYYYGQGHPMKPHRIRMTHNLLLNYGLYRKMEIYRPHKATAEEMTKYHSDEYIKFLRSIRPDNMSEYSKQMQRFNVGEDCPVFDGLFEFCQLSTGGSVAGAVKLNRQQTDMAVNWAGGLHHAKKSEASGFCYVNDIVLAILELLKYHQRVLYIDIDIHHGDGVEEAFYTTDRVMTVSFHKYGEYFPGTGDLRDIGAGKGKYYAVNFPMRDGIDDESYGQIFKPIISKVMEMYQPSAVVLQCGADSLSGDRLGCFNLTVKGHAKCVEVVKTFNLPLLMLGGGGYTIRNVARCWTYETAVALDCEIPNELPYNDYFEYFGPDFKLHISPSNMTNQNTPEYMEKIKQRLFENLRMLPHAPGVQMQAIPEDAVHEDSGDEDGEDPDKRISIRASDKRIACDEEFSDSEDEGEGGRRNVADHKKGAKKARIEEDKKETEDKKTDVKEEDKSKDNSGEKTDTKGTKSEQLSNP

T1 sequence (Q00987 whole entry, looked up): as the sequence (Q00987 whole entry, looked up) above
T1 sequence (Q13547 whole entry, looked up): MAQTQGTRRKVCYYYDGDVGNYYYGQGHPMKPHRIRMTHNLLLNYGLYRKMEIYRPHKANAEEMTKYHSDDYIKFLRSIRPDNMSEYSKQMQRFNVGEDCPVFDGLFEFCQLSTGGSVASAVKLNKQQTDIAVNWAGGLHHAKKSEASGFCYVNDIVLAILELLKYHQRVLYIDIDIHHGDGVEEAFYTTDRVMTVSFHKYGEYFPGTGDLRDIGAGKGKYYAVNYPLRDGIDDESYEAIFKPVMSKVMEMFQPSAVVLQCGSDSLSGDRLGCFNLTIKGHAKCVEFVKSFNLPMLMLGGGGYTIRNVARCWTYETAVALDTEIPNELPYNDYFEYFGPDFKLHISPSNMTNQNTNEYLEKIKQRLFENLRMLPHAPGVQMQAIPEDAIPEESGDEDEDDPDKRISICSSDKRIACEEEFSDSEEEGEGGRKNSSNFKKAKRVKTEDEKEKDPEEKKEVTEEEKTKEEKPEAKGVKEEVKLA
T2 sequence (O15379 whole entry, looked up): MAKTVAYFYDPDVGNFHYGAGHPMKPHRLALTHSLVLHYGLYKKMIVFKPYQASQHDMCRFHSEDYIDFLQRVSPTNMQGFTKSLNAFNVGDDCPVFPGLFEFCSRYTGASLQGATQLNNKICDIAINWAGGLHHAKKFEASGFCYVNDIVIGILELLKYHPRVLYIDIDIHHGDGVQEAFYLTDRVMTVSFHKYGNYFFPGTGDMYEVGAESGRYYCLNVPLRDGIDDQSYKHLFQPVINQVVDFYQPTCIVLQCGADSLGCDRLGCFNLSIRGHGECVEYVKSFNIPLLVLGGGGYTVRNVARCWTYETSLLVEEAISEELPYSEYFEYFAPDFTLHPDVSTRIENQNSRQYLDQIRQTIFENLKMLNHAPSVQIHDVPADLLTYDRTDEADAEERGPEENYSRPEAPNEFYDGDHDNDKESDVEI
T2 sequence (Q00987 whole entry, looked up): as the sequence (Q00987 whole entry, looked up) above

- Activity [1]: 39%
- Activity [2]: 103%
- Activity [3]: 112%
- Activity [4]: 95%
- Activity [5]: 70%
- Activity [6]: 108%
- Activity [7]: 104%
- Activity [8]: 102%
- Activity [9]: 106%
- Activity [10]: 43%
- Activity [11]: 86%
- Activity [12]: 36%
- Activity [13]: 69%
Compound: COc1cc(C(=O)NCCOCCOCCOCCOCCC(=O)Nc2ccc(C(=O)Nc3ccccc3N)cc2)ccc1NC(=O)[C@@H]1N[C@@H](CC(C)(C)C)[C@](C#N)(c2ccc(Cl)cc2F)[C@H]1c1cccc(Cl)c1F
